Source: ChEMBL document CHEMBL3875169, “Synthesis, in vitro anticancer and antibacterial activities and in silico studies of new 4-substituted 1,2,3-triazole-coumarin hybrids” (Eur J Med Chem, 2016)
pIC50: −log10 of the molar value. Converted amounts (≈) assume the structure as drawn.

Legend:
Escherichia coli = assay: Antibacterial activity against Escherichia coli ATCC 25925 after 16 to 20 hrs by broth microdilution method; assay type: functional; conditions: read-out: MIC=>80
Procedure, shortened: (§1)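 Broth microdilution per CLSI in cation (Ca2+, Mg2+)-adjusted Mueller-Hinton broth; compounds in serial two-fold dilutions, 256–0.25 µg/mL; direct colony suspension inoculum, final 5 x 10^5 CFU/mL; 35 ± 2 °C, 16–20 h, ambient air. MIC is the lowest concentration completely inhibiting visible growth versus growth control; with trailing, endpoint read at ≥80% growth reduction. E. coli ATCC 25922 and P. aeruginosa ATCC 27853 served as QC.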

Staphylococcus aureus = assay: Antibacterial activity against Staphylococcus aureus ATCC 25923 after 16 to 20 hrs by broth microdilution method; assay type: functional; procedure, shortened: as §1
Acinetobacter baumannii = assay: Antibacterial activity against Acinetobacter baumannii ATCC 19606 after 16 to 20 hrs by broth microdilution method; assay type: functional; procedure, shortened: as §1
Pseudomonas aeruginosa = assay: Antibacterial activity against Pseudomonas aeruginosa ATCC 27853 after 16 to 20 hrs by broth microdilution method; assay type: functional; procedure, shortened: as §1
Enterococcus faecalis = assay: Antibacterial activity against Enterococcus faecalis after 16 to 20 hrs by broth microdilution method; assay type: functional; procedure, shortened: as §1
Klebsiella pneumoniae = assay: Antibacterial activity against ESBL-producing Klebsiella pneumoniae ATCC 27736 after 16 to 20 hrs by broth microdilution method; assay type: functional; procedure, shortened: as §1
[1] = Growth inhibition of human HepG2 cells after 72 hrs by MTT assay; assay type: functional, cell-based; conditions: HepG2, 72 h
Procedure, shortened: (§2)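 Monolayers in DMEM with 10% FBS, 2 mM L-glutamine and penicillin/streptomycin, 37 °C, 5% CO2; 5000 cells/well seeded day 0. Compounds added as five 10-fold dilutions (0.01–100 µM), DMSO ≤0.1%, for 72 h. MTT absorbance converted to percentage growth (NIH formulas); IC50 by linear regression between bracketing concentrations, highest concentration reported with ">" when not reached. Quadruplicate points, three experiments.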

[2] = Growth inhibition of human SW620 cells after 72 hrs by MTT assay; assay type: functional, cell-based; conditions: SW-620, 72 h; procedure, shortened: as §2
[3] = Growth inhibition of human HeLa cells after 72 hrs by MTT assay; assay type: functional, cell-based; procedure, shortened: as §2
[4] = Growth inhibition of human A549 cells after 72 hrs by MTT assay; assay type: functional, cell-based; conditions: A549, 72 h; procedure, shortened: as §2
[5] = Growth inhibition of human CFPAC-1 cells after 72 hrs by MTT assay; assay type: functional, cell-based; conditions: CFPAC-1, 72 h; procedure, shortened: as §2
[6] = Growth inhibition of human WI38 cells after 72 hrs by MTT assay; assay type: cell-based; conditions: WI-38, 72 h; procedure, shortened: as §2
A549 = assay: Selectivity index, ratio of IC50 for […] cells to IC50 for human A549 cells; assay type: functional

Row | MIC (Escherichia coli) [µg/mL] | MIC80 (Staphylococcus aureus) [µg/mL] | MIC80 (Acinetobacter baumannii) [µg/mL] | MIC80 (Pseudomonas aeruginosa) [µg/mL] | MIC80 (Enterococcus faecalis) [µg/mL] | MIC80 (Klebsiella pneumoniae) [µg/mL] | SMILES | pIC50 [1] | pIC50 [2] | pIC50 [3] | pIC50 [4] | pIC50 [5] | pIC50 [6] | Ratio IC50 (A549)
1 |  |  |  |  |  |  | O=c1cc(Cn2cc(CCCCO)nn2)c2ccc(O)cc2o1 | < 4.00 | < 4.00 | < 4.00 | < 4.00 | < 4.00 |  | 
2 | > 256 | > 256 | > 256 | > 256 | 256 (≈ 560 µM) | > 256 | O=c1cc(Cn2cc(CNS(=O)(=O)c3ccc([N+](=O)[O-])cc3)nn2)c2ccc(O)cc2o1 | < 4.00 | < 4.00 | < 4.00 | < 4.00 | < 4.00 | > 8.00 | 
3 |  |  |  |  |  |  | Cn1c(-c2cn(Cc3cc(=O)oc4cc(O)ccc34)nn2)nc2ccccc21 | 4.15 | < 4.00 | 4.31 | < 4.00 | 4.12 |  | 
4 |  |  |  |  |  |  | O=c1cc(Cn2cc(CCO)nn2)c2ccc(O)cc2o1 | < 4.00 | < 4.00 | < 4.00 | 4.04 | < 4.00 |  | 
5 | > 256 | > 256 | > 256 | > 256 | 16 (≈ 38.3 µM) | > 256 | O=c1cc(Cn2cc(CSC(=S)N3CCNCC3)nn2)c2ccc(O)cc2o1 | < 4.00 | < 4.00 | < 4.00 | 4.02 | < 4.00 | < 4.00 | 
6 | > 256 | > 256 | > 256 | > 256 | 64 (≈ 170 µM) | > 256 | CCCCc1ccc(-c2cn(Cc3cc(=O)oc4cc(O)ccc34)nn2)cc1 | 4.32 | 4.31 | 4.41 | 4.86 | 4.16 |  | 
7 | < 0.125 | 0.25 (≈ 0.754 µM) | < 0.125 | < 0.125 | 0.5 (≈ 1.51 µM) | > 256 | O=C(O)c1cn(C2CC2)c2cc(N3CCNCC3)c(F)cc2c1=O [CIPROFLOXACIN] |  |  |  |  |  |  | 
8 | > 256 | > 256 | > 256 | > 256 | 64 (≈ 149 µM) | > 256 | O=c1cc(Cn2cc(CNS(=O)(=O)c3ccc(F)cc3)nn2)c2ccc(O)cc2o1 | 4.12 | < 4.00 | < 4.00 | 4.05 | < 4.00 | 4.60 | 
9 | > 256 | > 256 | > 256 | > 256 | 256 (≈ 643 µM) | > 256 | O=c1cc(Cn2cc(-c3ccc(Br)cc3)nn2)c2ccc(O)cc2o1 | 4.21 | 4.01 | 4.40 | 4.49 | 4.28 |  | 
10 |  |  |  |  |  |  | O=c1cc(Cn2cc(CCCCl)nn2)c2ccc(O)cc2o1 | < 4.00 | 4.22 | 4.30 | 4.52 | 4.12 |  | 
11 |  |  |  |  |  |  | CC(C)(C)OC(=O)N1CCN(C(=S)SCc2cn(Cc3cc(=O)oc4cc(O)ccc34)nn2)CC1 | 4.24 | < 4.00 | 4.32 | 4.45 | 4.05 | 5.55 | 
12 |  |  |  |  |  |  | O=c1cc(Cn2cc(CCc3ccccc3)nn2)c2ccc(O)cc2o1 | 4.30 | 4.07 | 4.46 | 4.61 | < 4.00 |  | >4
13 |  |  |  |  |  |  | Cc1ccc2nc(-c3ccc(NCc4cn(Cc5cc(=O)oc6cc(O)ccc56)nn4)cc3)sc2c1 | 4.28 | 4.05 | 5.14 | 4.79 | 4.98 |  | 
14 | > 256 | 256 (≈ 600 µM) | > 256 | > 256 | 64 (≈ 150 µM) | > 256 | Cc1ccc(S(=O)(=O)NCc2cn(Cc3cc(=O)oc4cc(O)ccc34)nn2)cc1 | 4.53 | 4.04 | 4.25 | 4.33 | 4.16 | 7.52 | 
15 | > 256 | > 256 | > 256 | > 256 | 64 (≈ 144 µM) | > 256 | CCCC1CCC(c2ccc(-c3cn(Cc4cc(=O)oc5cc(O)ccc45)nn3)cc2)CC1 (centres undefined) | 4.52 | 4.43 | 4.47 | 4.39 | 4.28 | 5.10 | 
16 | > 256 | > 256 | > 256 | > 256 | 32 (≈ 76.5 µM) | > 256 | O=c1cc(Cn2cc(CSC(=S)N3CCOCC3)nn2)c2ccc(O)cc2o1 | 4.00 | ≤ 4.00 | 4.39 | 4.15 | 4.25 | 4.23 | 
17 |  |  |  |  |  |  | O=c1cc(Cn2cc(CCCO)nn2)c2ccc(O)cc2o1 | < 4.00 | < 4.00 | 4.04 | 4.02 | < 4.00 |  | 
18 | > 256 | > 256 | > 256 | > 256 | 32 (≈ 68.8 µM) | > 256 | O=c1cc(Cn2cc(CNS(=O)(=O)c3ccc(F)cc3Cl)nn2)c2ccc(O)cc2o1 | 4.13 | < 4.00 | 4.13 | 4.04 | < 4.00 | 5.84 | 
19 |  |  |  |  |  |  | Cc1ccc2c(Cn3cc(CNc4ccc(-c5nc6ccc(C)cc6s5)cc4)nn3)cc(=O)oc2c1 | 4.02 | ≤ 4.00 | 4.29 | 4.33 | 4.46 |  | 
20 | > 256 | > 256 | > 256 | > 256 | 8 (≈ 20.5 µM) | > 256 | CCCCCc1ccc(-c2cn(Cc3cc(=O)oc4cc(O)ccc34)nn2)cc1 | 4.56 | 4.40 | 4.61 | 4.86 | 4.30 |  | 
21 |  |  |  |  |  |  | CCCCCCc1cn(Cc2cc(=O)oc3cc(O)ccc23)nn1 | 4.21 | < 4.00 | 4.23 | 4.18 | < 4.00 | 4.23 | 
22 | > 256 | > 256 | > 256 | > 256 | 128 (≈ 428 µM) | > 256 | CC(C)(C)c1cn(Cc2cc(=O)oc3cc(O)ccc23)nn1 | < 4.00 | < 4.00 | 4.09 | 4.17 | < 4.00 |  | 
23 | > 256 | > 256 | > 256 | > 256 | 256 (≈ 720 µM) | > 256 | CCCCCCCCc1cn(Cc2cc(=O)oc3cc(O)ccc23)nn1 | 4.47 | 4.29 | 4.45 | 4.34 | 4.20 | 4.36 | 
24 |  |  |  |  |  |  | O=c1cc(Cn2cc(CNS(=O)(=O)c3ccc(Cl)cc3)nn2)c2ccc(O)cc2o1 | 4.50 | < 4.00 | 4.23 | 4.32 | 4.09 | 6.09 | 
25 |  |  |  |  |  |  | O=c1cc(Cn2cc(-c3cc(F)cc(F)c3)nn2)c2ccc(O)cc2o1 | 4.41 | 4.18 | 4.56 | 4.68 | < 4.00 |  | >4
26 | > 256 | > 256 | > 256 | > 256 | 16 (≈ 39.7 µM) | > 256 | CCCCCCc1ccc(-c2cn(Cc3cc(=O)oc4cc(O)ccc34)nn2)cc1 | 5.04 | 4.43 | 5.06 | 5.05 | < 4.00 | 4.86 | 
27 |  |  |  |  |  |  | CC(O)c1cn(Cc2cc(=O)oc3cc(O)ccc23)nn1 (centres undefined) | < 4.00 | < 4.00 | < 4.00 | < 4.00 | < 4.00 |  | 
28 |  |  |  |  |  |  | O=c1cc(Cn2cc(C3CC3)nn2)c2ccc(O)cc2o1 | < 4.00 | < 4.00 | < 4.00 | 4.04 | < 4.00 |  | 

Row | SMILES | MIC (Escherichia coli) [µg/mL] | MIC80 (Staphylococcus aureus) [µg/mL] | MIC80 (Acinetobacter baumannii) [µg/mL] | MIC80 (Pseudomonas aeruginosa) [µg/mL] | MIC80 (Enterococcus faecalis) [µg/mL] | MIC80 (Klebsiella pneumoniae) [µg/mL] | pIC50 [1] | pIC50 [2] | pIC50 [3] | pIC50 [4] | pIC50 [5] | pIC50 [6] | Ratio IC50 (A549)
29 | CC(C)(O/N=C(\C(=O)N[C@@H]1C(=O)N2C(C(=O)[O-])=C(C[n+]3ccccc3)CS[C@H]12)c1csc(N)n1)C(=O)O [CEFTAZIDIME] | 0.5 (≈ 0.915 µM) | 64 (≈ 117 µM) | 16 (≈ 29.3 µM) | 4 (≈ 7.32 µM) | 256 (≈ 468 µM) | > 256 |  |  |  |  |  |  | 
